Reference: paper PMC4924508 (Theranostics, 2016)
Square brackets hold non-standard residues; d marks the D form. Peptide text beside a SMILES is read from it. * marks the point of attachment. Biotin = O=C1N[C@H]2[C@H](CS[C@H]2CCCCC(=O)*)N1

What was measured:
[1] = Serum stability study in normal mouse serum, MALDI-TOF MS; assay type: in vitro ADME; conditions: 37 °C, result in words
[2] = tested on: CT-26 colon carcinoma tumors / M2-like TAMs; assay: In vivo biodistribution study in CT-26 tumor model; set-up: species or system mouse; conditions: 20 min after injection, n = 5, result in words
Outline: (§1)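 Female BALB/c mice (6 week-old) received CT-26 cells in the right flank or 4T1 cells in the mammary fat pad, and were used 2 weeks later (tumor diameter ≤1.5 cm). Sulfo-Cy5-labeled test compound (2.24 nmol, PBS/10% DMSO) or PBS was injected retro-orbitally. After 20 min, mice were PBS-perfused. Tumors were enzymatically dissociated, Fc-blocked, stained for CD11b/Ly-6G/F4/80, PFA-fixed and run on flow cytometry. Subsets were compared by one-way ANOVA/Tukey.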

[3] = tested on: 4T1 breast carcinoma tumors / M2-like TAMs; assay: In vivo biodistribution study in 4T1 tumor model; set-up: species or system mouse; conditions: 20 min after injection, n = 3, result in words
Outline: as §1

| Molecule | protection against endolytic cleavage at the W10/W11 site in serum [1] | also measured |
| --- | --- | --- |
| CC(=O)N[C@@H](Cc1ccc(O)cc1)C(=O)N[C@@H](CCC(=O)O)C(=O)N[C@@H](CCC(N)=O)C(=O)N[C@@H](CC(=O)O)C(=O)N1CCC[C@H]1C(=O)N[C@@H](Cc1c[nH]c2ccccc12)C(=O)NCC(=O)N[C@H](C(=O)N[C@@H](CCCNC(=N)N)C(=O)N[C@@H](Cc1ccc(O)cc1)C(=O)N[C@@H](Cc1c[nH]c2ccccc12)C(=O)N[C@@H](Cc1ccc(O)cc1)C(=O)NCC(=O)NCC(=O)NCC(=O)N[C@@H](CO)C(=O)N[C@H](CCCCN)C(=O)N[C@H](CCCCN)C(=O)N[C@H](CCCCN)C(=O)N[C@@H](CCCCNC(=O)CCCC[C@@H]1SC[C@@H]2NC(=O)N[C@@H]21)C(N)=O)C(C)C [AcM2pep(RY)Biotin] (Ac-YEQDPWGVRYWYGGGS[dK][dK][dK]K(Biotin)-NH2) | did not improve serum stability at the W10/W11 site | – |
| CC(=O)N[C@@H](Cc1ccc(O)cc1)C(=O)N[C@@H](CCC(=O)O)C(=O)N[C@@H](CCC(N)=O)C(=O)N[C@@H](CC(=O)O)C(=O)N1CCC[C@H]1C(=O)N[C@@H](Cc1c[nH]c2ccccc12)C(=O)NCC(=O)N[C@H](C(=O)N[C@@H](CCCCN)C(=O)N[C@@H](Cc1c[nH]c2ccccc12)C(=O)N[C@@H](Cc1c[nH]c2ccccc12)C(=O)N[C@@H](Cc1ccc(O)cc1)C(=O)NCC(=O)NCC(=O)NCC(=O)N[C@@H](CO)C(=O)N[C@@H](CCCCN)C(=O)N[C@@H](CCCCN)C(=O)N[C@@H](CCCCN)C(=O)N[C@@H](CCCCNC(=O)CCCC[C@@H]1SC[C@@H]2NC(=O)N[C@@H]21)C(N)=O)C(C)C [AcM2pepBiotin] (Ac-YEQDPWGVKWWYGGGSKKKK(Biotin)-NH2) | – | overall serum stability [1]: did not improve the overall serum stability; resistance to N-terminal (exolytic) degradation in serum [1]: resistant to N-terminal degradation |
| CC(=O)N[C@@H](Cc1ccc(O)cc1)C(=O)N[C@@H](CCC(=O)O)C(=O)N[C@@H](CCC(N)=O)C(=O)N[C@@H](CC(=O)O)C(=O)N1CCC[C@H]1C(=O)N[C@@H](Cc1c[nH]c2ccccc12)C(=O)NCC(=O)N[C@H](C(=O)N[C@@H](CCCNC(=N)N)C(=O)N[C@@H](Cc1c[nH]c2ccccc12)C(=O)N[C@@H](Cc1c[nH]c2ccccc12)C(=O)N[C@@H](Cc1ccc(O)cc1)C(=O)NCC(=O)NCC(=O)NCC(=O)N[C@@H](CO)C(=O)N[C@@H](CCCCN)C(=O)N[C@@H](CCCCN)C(=O)N[C@@H](CCCCN)C(=O)N[C@@H](CCCCNC(=O)CCCC[C@@H]1SC[C@@H]2NC(=O)N[C@@H]21)C(N)=O)C(C)C [K9R] (Ac-YEQDPWGVRWWYGGGSKKKK(Biotin)-NH2) | did not confer protection at the W10/W11 site | – |
| CC(=O)N[C@@H](Cc1ccc(O)cc1)C(=O)N[C@@H](CCC(=O)O)C(=O)N[C@@H](CCC(N)=O)C(=O)N[C@@H](CC(=O)O)C(=O)N1CCC[C@H]1C(=O)N[C@@H](Cc1c[nH]c2ccccc12)C(=O)NCC(=O)N[C@H](C(=O)N[C@@H](CCCCN)C(=O)N1CCC[C@H]1C(=O)N[C@@H](Cc1c[nH]c2ccccc12)C(=O)N[C@@H](Cc1ccc(O)cc1)C(=O)NCC(=O)NCC(=O)NCC(=O)N[C@@H](CO)C(=O)N[C@H](CCCCN)C(=O)N[C@H](CCCCN)C(=O)N[C@H](CCCCN)C(=O)N[C@@H](CCCCNC(=O)CCCC[C@@H]1SC[C@@H]2NC(=O)N[C@@H]21)C(N)=O)C(C)C [W10P] (Ac-YEQDPWGVKPWYGGGS[dK][dK][dK]K(Biotin)-NH2) | did not confer protection at the W10/W11 site | – |
| CC(=O)N[C@@H](Cc1ccc(O)cc1)C(=O)N[C@@H](CCC(=O)O)C(=O)N[C@@H](CCC(N)=O)C(=O)N[C@@H](CC(=O)O)C(=O)N1CCC[C@H]1C(=O)N[C@@H](Cc1c[nH]c2ccccc12)C(=O)NCC(=O)N[C@H](C(=O)N[C@@H](CCCCN)C(=O)N[C@@H](Cc1ccc(O)cc1)C(=O)N[C@@H](Cc1c[nH]c2ccccc12)C(=O)N[C@@H](Cc1ccc(O)cc1)C(=O)NCC(=O)NCC(=O)NCC(=O)N[C@@H](CO)C(=O)N[C@H](CCCCN)C(=O)N[C@H](CCCCN)C(=O)N[C@H](CCCCN)C(=O)N[C@@H](CCCCNC(=O)CCCC[C@@H]1SC[C@@H]2NC(=O)N[C@@H]21)C(N)=O)C(C)C [W10Y] (Ac-YEQDPWGVKYWYGGGS[dK][dK][dK]K(Biotin)-NH2) | did not confer protection at the W10/W11 site | – |
| CC(=O)N[C@@H](Cc1ccc(O)cc1)C(=O)N[C@@H](CCC(=O)O)C(=O)N[C@@H](CCC(N)=O)C(=O)N[C@@H](CC(=O)O)C(=O)N1CCC[C@H]1C(=O)N[C@@H](Cc1c[nH]c2ccccc12)C(=O)NCC(=O)N[C@H](C(=O)N[C@@H](CCCCN)C(=O)N[C@H](Cc1c[nH]c2ccccc12)C(=O)N[C@@H](Cc1c[nH]c2ccccc12)C(=O)N[C@@H](Cc1ccc(O)cc1)C(=O)NCC(=O)NCC(=O)NCC(=O)N[C@@H](CO)C(=O)N[C@@H](CCCCN)C(=O)N[C@@H](CCCCN)C(=O)N[C@@H](CCCCN)C(=O)N[C@@H](CCCCNC(=O)CCCC[C@@H]1SC[C@@H]2NC(=O)N[C@@H]21)C(N)=O)C(C)C [W10w] (Ac-YEQDPWGVK[dW]WYGGGSKKKK(Biotin)-NH2) | effective protection against endolytic cleavage at the W10/W11 site | – |
| CC(=O)N[C@@H](Cc1ccc(O)cc1)C(=O)N[C@@H](CCC(=O)O)C(=O)N[C@@H](CCC(N)=O)C(=O)N[C@@H](CC(=O)O)C(=O)N1CCC[C@H]1C(=O)N[C@@H](Cc1c[nH]c2ccccc12)C(=O)NCC(=O)N[C@H](C(=O)N[C@@H](CCCNC(=N)N)C(=O)N[C@@H](Cc1ccc(O)cc1)C(=O)N[C@@H](Cc1c[nH]c2ccccc12)C(=O)N[C@H](Cc1ccc(O)cc1)C(=O)NCC(=O)NCC(=O)NCC(=O)N[C@@H](CO)C(=O)N[C@H](CCCCN)C(=O)N[C@H](CCCCN)C(=O)N[C@H](CCCCN)C(=O)N[C@@H](CCCCNC(=O)CCCC[C@@H]1SC[C@@H]2NC(=O)N[C@@H]21)C(N)=O)C(C)C [Y12y] (Ac-YEQDPWGVRYW[dY]GGGS[dK][dK][dK]K(Biotin)-NH2) | did not improve serum stability at the W10/W11 site | – |
| CGYEQDPWGVRYWYGCkkk(k(N3)-sulfoCy5) (disulfide) [Cyclic M2pep(RY)-sulfoCy5] | – | intratumoral selectivity to M2-like TAMs over M1-like TAMs and CD11b- cells [2]: selectivity to M2-like TAMs over M1-like TAMs and non-TAM CD11b^- cells was observed; intratumoral uptake in M2-like TAMs (flow cytometry) [2]: significantly higher uptake in M2-like TAMs compared to M2pep-sulfoCy5; intratumoral accumulation in M2-like TAMs (flow cytometry) [3]: accumulated preferentially in M2-like TAMs |
| YEQDPWGVKWWYGGGSKKK(k(N3)-sulfoCy5) [M2pep-sulfoCy5] | – | intratumoral selectivity to M2-like TAMs over M1-like TAMs and CD11b- cells [2]: selectivity to M2-like TAMs over M1-like TAMs and non-TAM CD11b^- cells was observed |
